Legend:
[1] = molecular target: Neuronal acetylcholine receptor; alpha4/beta2 (Rattus norvegicus, UniProt P09483+P12390); experiment: Displacement of [3H]epibatidine from alpha4beta2 nAChR in rat cortex membranes by liquid scintillation counting method; assay type: cell membranes
Procedure, shortened: (§1)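 Rat hippocampus (α7) or cortex (α4β2) membranes. Ki obtained by simultaneous nonlinear least-squares fitting of three saturation plus three competition binding experiments per compound per subtype.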

[2] = molecular target: T1, Neuronal acetylcholine receptor; alpha3/beta4 (Homo sapiens, UniProt P30926+P32297); experiment: Displacement of [3H]epibatidine from human alpha3beta4 nAChR expressed in HEK293 cell membranes by liquid scintillation counting method
T1 sequence (P30926 whole entry): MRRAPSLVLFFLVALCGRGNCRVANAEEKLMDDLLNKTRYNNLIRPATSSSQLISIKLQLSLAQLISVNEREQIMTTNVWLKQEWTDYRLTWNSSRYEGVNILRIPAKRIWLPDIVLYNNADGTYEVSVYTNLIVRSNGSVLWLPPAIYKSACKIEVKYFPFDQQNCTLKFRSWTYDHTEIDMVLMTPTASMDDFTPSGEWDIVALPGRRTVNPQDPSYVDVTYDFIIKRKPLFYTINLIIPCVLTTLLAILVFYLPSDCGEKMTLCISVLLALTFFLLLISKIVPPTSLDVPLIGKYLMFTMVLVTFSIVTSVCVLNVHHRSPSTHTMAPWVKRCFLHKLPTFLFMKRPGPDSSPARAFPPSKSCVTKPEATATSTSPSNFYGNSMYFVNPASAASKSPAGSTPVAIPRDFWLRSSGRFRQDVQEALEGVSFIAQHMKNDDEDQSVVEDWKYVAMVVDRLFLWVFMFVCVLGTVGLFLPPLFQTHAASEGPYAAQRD
T1 sequence (P32297 whole entry): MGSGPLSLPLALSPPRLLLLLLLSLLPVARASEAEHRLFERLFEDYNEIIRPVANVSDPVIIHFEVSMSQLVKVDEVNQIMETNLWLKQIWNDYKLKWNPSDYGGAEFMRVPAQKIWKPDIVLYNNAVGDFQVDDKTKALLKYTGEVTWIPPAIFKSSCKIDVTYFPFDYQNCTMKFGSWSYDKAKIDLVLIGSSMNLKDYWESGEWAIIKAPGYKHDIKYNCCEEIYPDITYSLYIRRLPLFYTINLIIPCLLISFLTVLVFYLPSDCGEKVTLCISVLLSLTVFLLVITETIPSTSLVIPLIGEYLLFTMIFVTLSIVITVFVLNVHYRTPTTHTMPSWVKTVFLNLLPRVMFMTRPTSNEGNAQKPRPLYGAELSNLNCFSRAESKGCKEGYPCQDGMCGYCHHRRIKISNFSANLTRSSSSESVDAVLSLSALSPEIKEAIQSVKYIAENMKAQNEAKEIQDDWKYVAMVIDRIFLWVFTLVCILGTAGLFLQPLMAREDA
Procedure, shortened: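 Competition against [3H]epibatidine on membranes of human α3β4-transfected cells. Ki obtained by simultaneously fitting three independent saturation and three competition experiments per compound with nonlinear least squares.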

[3] = molecular target: Neuronal acetylcholine receptor subunit alpha-7 (Rattus norvegicus, UniProt Q05941); experiment: Displacement of [125I]]-alpha-bungarotoxin from alpha7 nAChR in rat hippocampus membranes by liquid scintillation counting method; assay type: cell membranes, Membrane; procedure, shortened: as §1
Neuronal acetylcholine receptor subunit alpha-7, sequence (Q05941 whole entry): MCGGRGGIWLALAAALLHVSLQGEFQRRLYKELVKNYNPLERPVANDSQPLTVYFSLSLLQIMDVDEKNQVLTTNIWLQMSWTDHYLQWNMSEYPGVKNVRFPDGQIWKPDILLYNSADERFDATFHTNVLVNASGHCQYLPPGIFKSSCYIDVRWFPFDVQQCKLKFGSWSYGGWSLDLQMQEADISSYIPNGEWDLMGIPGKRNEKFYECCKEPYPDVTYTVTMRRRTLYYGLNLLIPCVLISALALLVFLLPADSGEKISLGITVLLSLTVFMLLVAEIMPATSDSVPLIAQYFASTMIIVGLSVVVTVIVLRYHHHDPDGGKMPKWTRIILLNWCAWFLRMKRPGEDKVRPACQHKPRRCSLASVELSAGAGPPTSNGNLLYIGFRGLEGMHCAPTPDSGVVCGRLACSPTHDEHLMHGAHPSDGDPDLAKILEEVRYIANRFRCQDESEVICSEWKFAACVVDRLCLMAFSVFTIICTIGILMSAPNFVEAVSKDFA

[4] = molecular target: T1, Neuronal acetylcholine receptor; alpha3/beta4; experiment: Agonist activity at human alpha3beta4 nAChR expressed in rat GH4C1 cells assessed as induction of peak current amplitude at holding potential of -70 mV by whole-cell patch clamp assay relative to acetylcholine; assay type: cell-based; conditions: GH4-C1
Procedure, shortened: (§2)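 Human α3β4 or α4β2 nAChR transiently transfected into rat anterior pituitary GH4C1 cells (0.5 μg each subunit cDNA, magnetofection). Whole-cell patch clamp at −70 mV holding potential, with gravity-driven fast perfusion. Agonist concentrations applied sequentially. Peak currents normalized to 1 mM ACh on the same cell. EC50, Imax and nH from Hill equation fit.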

[5] = molecular target: T2, Neuronal acetylcholine receptor; alpha4/beta2 (Homo sapiens, UniProt P17787+P43681); experiment: Agonist activity at human alpha4beta2 nAChR expressed in rat GH4C1 cells assessed as induction of peak current amplitude at holding potential of -70 mV by whole-cell patch clamp assay; assay type: cell-based, GH4-C1; procedure, shortened: as §2
T2 sequence (P17787 whole entry): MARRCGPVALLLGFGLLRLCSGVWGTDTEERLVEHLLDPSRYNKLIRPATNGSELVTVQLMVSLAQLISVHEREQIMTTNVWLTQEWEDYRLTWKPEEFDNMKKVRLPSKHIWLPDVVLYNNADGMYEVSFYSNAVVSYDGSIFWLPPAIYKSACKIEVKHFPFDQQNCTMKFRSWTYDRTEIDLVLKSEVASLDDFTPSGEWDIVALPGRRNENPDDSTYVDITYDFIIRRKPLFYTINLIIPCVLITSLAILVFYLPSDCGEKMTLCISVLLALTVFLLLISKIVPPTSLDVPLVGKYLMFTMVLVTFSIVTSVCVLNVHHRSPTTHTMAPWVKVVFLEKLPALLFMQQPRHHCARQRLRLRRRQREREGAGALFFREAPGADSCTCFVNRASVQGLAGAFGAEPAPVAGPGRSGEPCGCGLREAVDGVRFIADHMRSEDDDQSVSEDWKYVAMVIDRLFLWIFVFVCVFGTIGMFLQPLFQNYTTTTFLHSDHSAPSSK
T2 sequence (P43681 whole entry): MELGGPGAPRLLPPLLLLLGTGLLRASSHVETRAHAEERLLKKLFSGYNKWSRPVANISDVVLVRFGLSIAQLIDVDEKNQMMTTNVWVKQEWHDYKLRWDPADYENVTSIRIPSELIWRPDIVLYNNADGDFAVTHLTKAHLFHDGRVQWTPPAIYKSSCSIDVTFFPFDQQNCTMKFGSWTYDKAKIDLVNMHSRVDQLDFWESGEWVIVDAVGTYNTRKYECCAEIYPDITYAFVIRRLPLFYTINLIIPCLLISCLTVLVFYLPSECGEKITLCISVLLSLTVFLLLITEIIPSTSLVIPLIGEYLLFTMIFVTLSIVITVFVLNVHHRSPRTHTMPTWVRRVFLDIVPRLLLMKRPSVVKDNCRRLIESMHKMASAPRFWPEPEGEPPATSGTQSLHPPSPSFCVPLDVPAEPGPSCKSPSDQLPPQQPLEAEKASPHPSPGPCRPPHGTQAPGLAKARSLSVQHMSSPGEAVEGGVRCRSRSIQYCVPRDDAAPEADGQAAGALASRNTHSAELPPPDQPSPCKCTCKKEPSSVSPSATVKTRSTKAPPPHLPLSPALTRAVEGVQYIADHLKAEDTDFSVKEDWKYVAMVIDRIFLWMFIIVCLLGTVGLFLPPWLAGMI

[6] = molecular target: T2, Neuronal acetylcholine receptor; alpha4/beta2; experiment: Agonist activity at human alpha4beta2 nAChR expressed in rat GH4C1 cells assessed as induction of peak current amplitude at holding potential of -70 mV by whole-cell patch clamp assay relative to acetylcholine; assay type: cell-based; conditions: GH4-C1; procedure, shortened: as §2
[7] = molecular target: T1, Neuronal acetylcholine receptor; alpha3/beta4; experiment: Agonist activity at human alpha3beta4 nAChR expressed in rat GH4C1 cells assessed as induction of peak current amplitude at holding potential of -70 mV by whole-cell patch clamp assay; assay type: cell-based, GH4-C1
Procedure, shortened: (§3)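 Human α3β4 or α4β2 subunit cDNAs (0.5 μg each) transiently transfected into rat GH4C1 cells by magnetofection. Whole-cell voltage clamp at −70 mV, 85−90% series-resistance compensation, fast gravity-perfusion exchanger. Agonist concentrations applied sequentially; peak currents normalized to 1 mM ACh on the same cell. EC50 and nH from Hill-equation fit where possible.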

[8] = molecular target: T2, Neuronal acetylcholine receptor; alpha4/beta2; experiment: Selectivity index, ratio of EC50 for human alpha3beta4 nAChR expressed in rat GH4C1 cells to EC50 for human alpha4beta2 nAChR expressed in rat GH4C1 cells; assay type: cell-based; conditions: GH4-C1; procedure, shortened: as §3
[9] = molecular target: T2, Neuronal acetylcholine receptor; alpha4/beta2; experiment: Agonist activity at human alpha4beta2 nAChR in (alpha4)3(beta2)2 stoichiometry form relative to control; assay type: protein-complex assay

Neuronal acetylcholine receptor; alpha4/beta2 (Rattus norvegicus, UniProt P09483+P12390), sequence (P09483 whole entry): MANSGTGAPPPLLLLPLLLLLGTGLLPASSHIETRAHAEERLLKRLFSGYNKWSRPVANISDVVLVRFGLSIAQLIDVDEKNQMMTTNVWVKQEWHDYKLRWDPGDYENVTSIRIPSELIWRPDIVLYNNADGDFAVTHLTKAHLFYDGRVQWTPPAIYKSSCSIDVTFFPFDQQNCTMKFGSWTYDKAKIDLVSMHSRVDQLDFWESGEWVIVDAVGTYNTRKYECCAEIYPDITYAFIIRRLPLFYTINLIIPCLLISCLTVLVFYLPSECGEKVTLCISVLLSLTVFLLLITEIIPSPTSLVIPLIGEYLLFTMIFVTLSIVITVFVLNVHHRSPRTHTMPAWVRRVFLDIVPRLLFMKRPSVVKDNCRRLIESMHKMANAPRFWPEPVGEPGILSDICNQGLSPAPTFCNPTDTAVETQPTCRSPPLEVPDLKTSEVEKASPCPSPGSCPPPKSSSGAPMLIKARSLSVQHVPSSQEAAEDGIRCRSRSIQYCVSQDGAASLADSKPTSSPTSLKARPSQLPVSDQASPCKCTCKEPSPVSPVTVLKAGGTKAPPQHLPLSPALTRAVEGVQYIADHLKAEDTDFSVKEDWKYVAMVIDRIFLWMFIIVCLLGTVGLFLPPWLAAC
Neuronal acetylcholine receptor; alpha4/beta2 (Rattus norvegicus, UniProt P09483+P12390), sequence (P12390 whole entry): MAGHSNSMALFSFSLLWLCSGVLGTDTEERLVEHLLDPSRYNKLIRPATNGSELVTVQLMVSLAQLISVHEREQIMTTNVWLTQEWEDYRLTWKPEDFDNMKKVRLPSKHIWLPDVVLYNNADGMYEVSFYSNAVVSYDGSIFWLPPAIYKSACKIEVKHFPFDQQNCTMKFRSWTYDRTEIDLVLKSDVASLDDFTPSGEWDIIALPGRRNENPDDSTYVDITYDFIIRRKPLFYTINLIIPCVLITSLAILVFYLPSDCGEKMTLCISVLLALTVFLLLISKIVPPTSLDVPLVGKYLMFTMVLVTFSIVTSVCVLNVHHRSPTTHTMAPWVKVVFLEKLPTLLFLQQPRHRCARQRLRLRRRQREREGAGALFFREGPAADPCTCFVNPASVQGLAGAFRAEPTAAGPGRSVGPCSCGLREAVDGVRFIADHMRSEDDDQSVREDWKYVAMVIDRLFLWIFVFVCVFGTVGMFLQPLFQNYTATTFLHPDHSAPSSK

| Compound | Ki [1] [nM] | Ki [2] [nM] | Ki [3] [nM] | Imax [4] [%] | EC50 [5] [nM] | Imax [6] [%] | EC50 [7] [nM] | Ratio EC50 [8] | Efficacy [9] [%] |
| --- | --- | --- | --- | --- | --- | --- | --- | --- | --- |
| CN1CC[C@H]1COc1ccccc1 | 101 | – | – | – | – | – | – | – | – |
| COc1ccccc1OC[C@@H]1CCCN1C | 9400 | 749 | – | – | – | – | – | – | – |
| C[C@H](Oc1cccnc1)[C@@H]1CCCN1C | 877 | 5600 | 6100 | – | – | – | – | – | – |
| CN1CCC[C@H]1COc1cncc(O)c1 | 3.7 | 235 | 321 | 15 | 73000 | 661 | – | – | – |
| COc1ccncc1OC[C@@H]1CCCN1C | 255 | 2100 | 9400 | – | – | – | – | – | – |
| Oc1cccc(OC[C@@H]2CCCN2)c1 | 407 | 3800 | 212 | – | – | – | – | – | – |
| Oc1cccc(OC[C@@H]2CCN2)c1 | 7.1 | 40 | 1200 | – | – | – | – | – | – |
| C[C@@H](Oc1ccccc1)[C@@H]1CCCN1C (racemic) | 1550 | 1300 | 15200 | – | – | – | – | – | – |
| CN1CCC[C@H]1COc1cccc(O)c1 | 1.1 | 74 | 119 | 85 | 4400 | 162 | 9000 | – | – |
| CC(Oc1ccccc1)C1CCCN1C (mixture of isomers) | 4590 | 1400 | 8900 | – | – | – | – | – | – |
| COc1ccc(O)cc1OC[C@@H]1CCCN1 | 1080 | 7700 | – | – | – | – | – | – | – |
| Oc1cncc(OC[C@@H]2CCCN2)c1 | 2.5 | 100 | 3500 | – | – | – | – | – | – |
| CN1CC[C@H]1COc1cccc(O)c1 | 8.5 | 102 | 29 | 57 | – | 131 | 9200 | – | – |
| COc1ccc(O)cc1OC[C@@H]1CCCN1C | 18.9 | 271 | 1150 | 7 | – | 17 | – | – | – |
| C[C@H](Oc1cccc(O)c1)[C@@H]1CCCN1C | 192 | 752 | 743 | – | – | – | – | – | – |
| COc1ccncc1OC[C@@H]1CCCN1 | 613 | 2900 | 21500 | – | – | – | – | – | – |
| CN1CCC[C@H]1[C@@H]1COc2ccc(O)cc2O1 | – | – | – | 28 | 300 | 29 | 17000 | 57 | – |
| C[C@@H](Oc1cccnc1)[C@@H]1CCCN1C (racemic) | 27 | 5000 | 388 | 7 | 13 | 39 | – | – | – |
| COc1ccccc1OC[C@@H]1CCCN1 | 53500 | 3600 | – | – | – | – | – | – | – |
| COc1ncccc1OC[C@@H]1CCCN1C | 7280 | 793 | – | – | – | – | – | – | – |
| c1ccc(OC[C@@H]2CCN2)cc1 | 52 | – | – | – | – | – | – | – | – |
| OCCCCC#Cc1cncc(OC[C@@H]2CCN2)c1 | – | – | – | 24 | 0.27 | 39 | – | – | 6 |
| C[C@@H](Oc1cccc(O)c1)[C@@H]1CCCN1C (racemic) | 11.1 | 257 | 57 | – | – | – | – | – | – |
| COc1ncccc1OC[C@@H]1CCCN1 | 8960 | 5300 | – | – | – | – | – | – | – |
